A selection: hits, their analogues and other compounds. The true share with any hit is near 1.3%.
Hsp70 activator = Hsp70 transcriptional activation, primary screen; HeLa Hsp70 promoter luciferase reporter, luminescence; scaled: vehicle 0, proteasome-inhibitor control 100%; hit rate 0.04% among 200,000; activation, % at 10 µM;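 active = activation above the mean across all tested compounds plus 3 SD, cutoff set per campaign, cut at about 5.5% in these data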
MDM2 E3 inh = blocks human Mdm2 ubiquitin ligase activity; Q00987; cell-based MDM2 ubiquitination luciferase reporter, 2 h; 0 = plate control, 100 = twice control, blank-subtracted; signal enhancement, % at 5 µM; hit rate 0.11% among 210,000;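 active = signal enhancement of 30% or more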;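 note: luminescence tracks abundance of the self-degrading MDM2-luciferase fusion protein; higher signal means inhibition of MDM2 E3 ligase activity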
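Assay system: stable mammalian line carrying autodegrading MDM2–luciferase fusion reporter; Input: 2000 cells in each well; Compound dosing: single-point 5 µM; Schedule: 2 h compound exposure at 37 °C; Signal: SteadyLite luciferase luminescence after 15 min room-temperature reagent incubation; Evaluation: % luminescence enhancement versus blank-corrected plate control mean; Benchmarks: plate controls and plate blanks.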
Pf gamet viab = inhibitors of late stage P. falciparum gametocyte viability. P. falciparum stage V gametocytes, ATP luminescence, 24 h. inhibition, % at 10.9 µM. hit rate 0.065% among 150,000;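 active = inhibition above the mean plus 3 SD of compounds within the control limits, set per campaign, cut at about 38% in these data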
Wee1 stabilizer = human Wee1 degradation inhibition, primary screen; P30291; hit rate 1.2% among 220,000; reporter increase, % at 5 µM; HeLa Luc-Wee1K328M stability, luciferase luminescence; 100% = proteasome inhibitor MG132 effect;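 active = activation above the mean of all tested compounds plus 3 SD, set per screening run, cut at about 8.8% in these data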;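 note: cells exposed to compound for 20 h before luminescence read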
Target sequence (P30291 whole entry K328M): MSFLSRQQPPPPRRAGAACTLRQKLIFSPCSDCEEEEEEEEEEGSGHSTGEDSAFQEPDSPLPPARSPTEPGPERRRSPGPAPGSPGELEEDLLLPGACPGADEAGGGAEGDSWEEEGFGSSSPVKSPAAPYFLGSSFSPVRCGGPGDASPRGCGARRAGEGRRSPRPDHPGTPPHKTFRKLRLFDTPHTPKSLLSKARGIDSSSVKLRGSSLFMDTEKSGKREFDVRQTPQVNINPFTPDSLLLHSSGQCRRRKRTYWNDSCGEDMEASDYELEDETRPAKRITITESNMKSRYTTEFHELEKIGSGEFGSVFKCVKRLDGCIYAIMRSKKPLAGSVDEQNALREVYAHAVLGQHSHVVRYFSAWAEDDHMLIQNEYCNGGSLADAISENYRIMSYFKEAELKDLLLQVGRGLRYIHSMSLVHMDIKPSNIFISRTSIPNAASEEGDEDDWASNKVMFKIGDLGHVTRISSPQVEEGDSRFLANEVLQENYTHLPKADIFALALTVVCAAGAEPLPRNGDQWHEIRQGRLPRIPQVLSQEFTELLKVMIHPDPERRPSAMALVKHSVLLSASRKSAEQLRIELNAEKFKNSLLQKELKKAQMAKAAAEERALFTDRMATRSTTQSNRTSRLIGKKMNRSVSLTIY
Numbers stand for hits; 0 = inactive; - = not tested or not shown.

SMILES	Hsp70 activator	MDM2 E3 inh	Pf gamet viab	Wee1 stabilizer
COc1ccccc1N(CC(O)Cn1c(C)nc2ccccc21)S(=O)(=O)c1ccccc1 (centres undefined)	0	0	0	0
CN(C)c1ccc(N=Nc2cccc3ccoc23)cc1	-	0	-	9.0
N#Cc1c(NC(=O)c2ccccc2)sc2c1CCC2	0	0	-	10.7
c1ccc(Nc2nc(-c3cccs3)cs2)nc1	0	0	0	9.8
CCn1cc(C(=O)O)c(=O)c2cc(F)c(N/N=C/c3ccccc3[N+](=O)[O-])cc21	0	0	0	0
O=C(CSC1=NCCS1)Nc1ccc(F)cc1	0	0	0	0
S=C(N/N=C/c1ccc2ncccc2c1)Nc1cccnc1	0	0	0	0
O=C(N/N=C/c1ccccn1)NC12CC3CC(CC(C3)C1)C2	-	0	0	10.0
O=C(NCc1ccco1)C1CCCN1S(=O)(=O)c1ccc2ccccc2c1 (centres undefined)	0	0	0	0
Cc1ccc2nc(-c3ccc4c(c3)OCCO4)cn2c1	-	0	0	0
Cc1ccc(-c2nn(-c3ccccc3)cc2CC(=S)N2CCOCC2)cc1	-	-	0	-
CCN(CC)Cc1cc(C(=O)O)c(C)o1	0	32	0	0
CC(C)(C)OC(=O)N1CCC[C@H]1C(=O)NCc1ccc(Cl)cc1Cl	0	0	0	10
O=C(Nc1cccc(S(=O)(=O)NCc2ccco2)c1)c1cc(-c2ccc(F)cc2)nc2ccccc12	0	0	0	9.2
Cc1ccc(OCc2nc(-c3ccccn3)n[nH]2)cc1	0	0	0	9.1
CC1C/C(=C/c2cccn2C)C(=O)/C(=C/c2cccn2C)C1 (centres undefined)	0	0	-	0
Cc1ccc(S(=O)(=O)NCc2cccnc2)cc1C	-	-	0	-
CCc1ccc2oc(-c3cc(N)ccc3O)nc2c1	0	0	-	9.5
CCCOC(=O)Nc1ccc(S(=O)(=O)Nc2ncccn2)cc1	-	-	0	0
CCn1ncc(Br)c1C(=O)Nc1ccc2c(c1)OCCO2	0	0	0	0
Cc1c(Br)c([N+](=O)[O-])nn1CC(=O)Nc1ccc(C(C)C)cc1	0	0	-	0
CCNS(=O)(=O)c1ccc(CCC(=O)Nc2ccc3c(c2)OCCO3)cc1	-	-	0	-
Nc1nc(N)nc(COc2ccccc2)n1	0	0	0	9.4
c1cc2c3c(cccc3c1)C(N1CCN(C3=Nc4cccc5cccc3c45)CC1)=N2	0	-	-	0
Cc1nnc(NC(=O)c2ccc(S(=O)(=O)N3CCc4ccccc4C3)cc2)o1	0	0	49.4	0
SMILES	Hsp70 activator	MDM2 E3 inh	Pf gamet viab	Wee1 stabilizer
O=C1CNC(=S)N1Cc1ccccc1	0	0	-	9.5
CC(=O)c1ccc(C(C)(C)c2ccc(C(C)=O)s2)s1	0	0	-	9.3
Nc1[nH]n(-c2ccccc2)c(=O)c1N=Nc1ccc2c(c1)OCCO2	0	0	0	0
Cc1[nH]c2ccccc2c1/C=N/NC(=S)NC(C)C	0	0	0	0
Cc1ccc(C)c(NC(=O)NCCN2CCCCC2)c1	-	-	0	-
CCSc1nnc(NC(=O)c2ccc(Br)s2)s1	0	0	-	0
Cc1ccc(C(=O)N/N=C\C=C\c2ccccc2[N+](=O)[O-])cn1	0	0	0	0
COCCNC(=O)CN(c1cc(C(F)(F)F)ccc1Cl)S(C)(=O)=O	0	0	-	10
O=C(Nc1cc(Cl)cc(Cl)c1)c1coc(=O)c(Br)c1	-	0	0	14
CCCc1c(C(=O)Nc2cc(C(C)(C)C)on2)cnn1-c1ccccc1	-	0	0	9.8
Cc1cccn2c(=O)c3cc(S(=O)(=O)c4ccccc4)c(=N)n(CC4CCCO4)c3nc12 (centres undefined)	-	0	-	0
O=C(O)c1cccc(N2C(=O)/C(=C/c3ccc(SCc4ccc(Cl)cc4)o3)SC2=S)c1	0	0	0	12
O=C(Nc1ccc(S(=O)(=O)Nc2cnc3ccccc3n2)cc1)c1ccc(Cl)cc1Cl	-	-	0	-
Cc1ccc(NC(=O)C2CCCN2C(=O)OC(C)(C)C)cc1C (centres undefined)	-	-	0	10
C=CCn1c(N)c(C(=O)OC(C)(C)C)c2nc3ccccc3nc21	0	0	0	0
O=C(c1sc2ccccc2c1Cl)N(Cc1ccccc1Cl)C1CCS(=O)(=O)C1 (centres undefined)	0	0	-	9.4
O=C(COC(=O)Cc1n[nH]c(=O)c2ccccc12)Nc1ccc(Cl)cc1F	0	0	0	8.9
CN(NC1CC(=O)N(c2ccccc2)C1=O)c1ccccc1 (centres undefined)	0	0	0	11.3
Cn1nccc1NC(=O)CC1(CC(=O)O)CCCCC1	-	0	0	0
Cc1ccc(NCc2ccccc2O)cc1C	0	0	0	10
Cc1ccc2nc(-c3ccc(NC(=O)Cc4cccs4)cc3)[nH]c2c1	0	0	0	10
COc1cc2c(cc1OC)C1=NC(=O)CN1C(SCc1ccccc1)=N2	0	0	0	0
CCn1c(=O)n(CC(=O)Nc2cc(OC)c(OC)c(OC)c2)c(=O)c2ccccc21	0	36.7	0	0
CN(C)c1nc(=NCc2ccco2)ss1	-	36.5	-	0
O=C(Nc1nnc(C(F)(F)F)s1)c1ccc(Br)s1	0	0	0	9.8
SMILES	Hsp70 activator	MDM2 E3 inh	Pf gamet viab	Wee1 stabilizer
COC(=O)c1sc(NC(=O)CN2CCN(c3cccc(Cl)c3)CC2)c(C(=O)OC)c1C	-	-	0	-
CC(C)(C)c1ccc(OCC(=O)N/N=C/c2ccsc2)cc1	0	0	-	9.2
CCCN(CCC)CCNc1c(NC2CCN(C(=O)OCC)CC2)c(=O)c1=O	0	48	-	0
O=C(c1cn(-c2ccccc2)nc1-c1cccs1)N1CCOCC1	0	32.7	0	0
Cc1ccc(C(=O)N/N=C\c2ccccc2[N+](=O)[O-])cn1	0	0	0	11
CC(C)c1ccc(/C=C/C(=O)Nc2nncs2)cc1	0	0	-	9.5
O=C(/C=C/c1ccccc1[N+](=O)[O-])N1CCCCC1	0	0	0	9.1
Cc1ccc(NC(=O)C2CCN(S(=O)(=O)c3cnc[nH]3)CC2)nc1	0	0	0	0
Cn1cc(CN2CCC(CO)(CCCc3ccccc3)CC2)c(-c2ccccc2)n1	-	0	0	0
CC(C)n1cnc2c(NCc3ccccc3)cc(Cc3ccc(F)cc3)cc21	-	-	0	-
CC(=O)Nc1cc(C(=O)N2CCc3ccccc3C2)ccc1Sc1ccc(Cl)cc1	0	0	-	9.6
COc1cc(-c2ccc(NC(=O)CN3CCCCC3)c(OC)c2)ccc1NC(=O)CN1CCCCC1	0	-	-	8.9
O=C1NCC2=C1C(c1ccc(Br)cc1)Nc1ccccc1N2 (centres undefined)	0	0	0	9.6
COc1cc(/C=N/NC(=O)C(=O)NCC2CCCO2)cc(Cl)c1O (centres undefined)	-	0	0	0
CC(=O)c1c(COC(=O)c2ccc(F)cc2)nc2ccccc2[n+]1[O-]	-	0	0	0
CCOc1cc(C2C(C#N)=C(N)OC3=C2C(=O)CC(C)(C)C3)cc([N+](=O)[O-])c1O (centres undefined)	0	0	-	0
COc1ccc2[nH]cc(CCNC(=O)Nc3ccccc3C)c2c1	-	-	0	-
CCN(CC(=O)Nc1ccc(C(=O)Nc2ccc(OC)cc2)cc1)Cc1nc2ccccc2c(=O)[nH]1	-	0	0	0
